Values after ≈ are worked out from the molar mass of the structure shown.
Experiments:
Streptococcus pyogenes = test: Antibacterial activity against Streptococcus pyogenes ATCC 14289 by broth microdilution method
[1] = tested on: Staphylococcus epidermidis; test: Antibacterial activity against Staphylococcus epidermidis ATCC 155 by broth microdilution method; type: functional
Outline: (§1)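 Endpoint is the minimum inhibitory concentration, determined by broth microdilution against a panel of susceptible Gram-positive strains. Values are reported as a range spanning two concentrations (for example 8–16). Values above the top concentration tested are given as >16.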

Staphylococcus aureus [2] = test: Antibacterial activity against methicillin-resistant Staphylococcus aureus ATCC 700699 by broth microdilution method; type: functional
Enterococcus faecalis [3] = test: Antibacterial activity against multidrug resistant Enterococcus faecalis ATCC 700802 by broth microdilution method; type: functional
Staphylococcus aureus [4] = test: Antibacterial activity against Staphylococcus aureus ATCC 29213 by broth microdilution method; type: functional
Outline: as §1

[5] = tested on: Staphylococcus epidermidis; test: Antibacterial activity against Staphylococcus epidermidis ATCC 12228 by broth microdilution method; type: functional
Outline: as §1

Enterococcus faecalis [6] = test: Antibacterial activity against Enterococcus faecalis ATCC 29212 by broth microdilution method; type: functional
Outline: as §1

Streptococcus pneumoniae = test: Antibacterial activity against multidrug-resistant Streptococcus pneumoniae ATCC 700904 by broth microdilution method; type: functional
Bacillus subtilis = test: Antibacterial activity against Bacillus subtilis ATCC 6633 by broth microdilution method; type: functional
Outline: as §1

Enterococcus faecium = test: Antibacterial activity against vancomycin-resistant Enterococcus faecium ATCC 700221 by broth microdilution method; type: functional
Enterococcus faecalis [7] = test: Antibacterial activity against Enterococcus faecalis ATCC 14506 by broth microdilution method; type: functional
Outline: as §1

Staphylococcus aureus [8] = test: Antibacterial activity against Staphylococcus aureus ATCC 33591 by broth microdilution method; type: functional
Outline: as §1

Staphylococcus aureus [9] = test: Antibacterial activity against Staphylococcus aureus ATCC 25923 by broth microdilution method; type: functional
Outline: as §1

Staphylococcus aureus [10] = test: Antibacterial activity against Staphylococcus aureus ATCC 33592 by broth microdilution method; type: functional
Outline: as §1

Staphylococcus aureus [11] = test: Antibacterial activity against linezolid-resistant Staphylococcus aureus NRS 119 by broth microdilution method; type: functional
Outline: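 Linezolid-resistant S. aureus strain obtained from NARSA; minimum inhibitory concentration found by broth microdilution and reported as a concentration range.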

Row | Structure (SMILES) | MIC (Streptococcus pyogenes) | MIC [1] | MIC (Staphylococcus aureus [2]) | MIC (Enterococcus faecalis [3]) | MIC (Staphylococcus aureus [4]) | MIC [5] | MIC (Enterococcus faecalis [6]) | MIC (Streptococcus pneumoniae) | MIC (Bacillus subtilis) | MIC (Enterococcus faecium) | MIC (Enterococcus faecalis [7]) | MIC (Staphylococcus aureus [8]) | MIC (Staphylococcus aureus [9]) | MIC (Staphylococcus aureus [10]) | MIC (Staphylococcus aureus [11])
1 | CC(=O)NC[C@H]1CN(c2ccc(N(C)C3CCN(C(=O)/C=C/c4ccccc4)CC3)c(F)c2)C(=O)O1 | 8 µg/mL (≈ 16.2 µM) | 4 µg/mL (≈ 8.09 µM) | 8 µg/mL (≈ 16.2 µM) | 8 µg/mL (≈ 16.2 µM) | 8 µg/mL (≈ 16.2 µM) | 8 µg/mL (≈ 16.2 µM) | > 16 µg/mL | 8 µg/mL (≈ 16.2 µM) | 2 µg/mL (≈ 4.04 µM) | 4 µg/mL (≈ 8.09 µM) | > 16 µg/mL | 8 µg/mL (≈ 16.2 µM) | 8 µg/mL (≈ 16.2 µM) | 4 µg/mL (≈ 8.09 µM) | > 16 µg/mL
2 | CC(=O)NC[C@H]1CN(c2ccc(N3CCOCC3)c(F)c2)C(=O)O1 [LINEZOLID] | 0.5 µg/mL (≈ 1.48 µM) | 1 µg/mL (≈ 2.96 µM) | 1 µg/mL (≈ 2.96 µM) | – | – | 2 µg/mL (≈ 5.93 µM) | – | – | 1 µg/mL (≈ 2.96 µM) | – | – | 1 µg/mL (≈ 2.96 µM) | 1 µg/mL (≈ 2.96 µM) | – | > 16 µg/mL
3 | CC(=O)NC[C@H]1CN(c2ccc(N(C)C3CCN(C(=O)/C=C/c4ccc(O)cc4)CC3)c(F)c2)C(=O)O1 | 8 µg/mL (≈ 15.7 µM) | 8 µg/mL (≈ 15.7 µM) | 4 µg/mL (≈ 7.83 µM) | 8 µg/mL (≈ 15.7 µM) | > 16 µg/mL | 8 µg/mL (≈ 15.7 µM) | 4 µg/mL (≈ 7.83 µM) | 8 µg/mL (≈ 15.7 µM) | 2 µg/mL (≈ 3.92 µM) | 8 µg/mL (≈ 15.7 µM) | > 16 µg/mL | 8 µg/mL (≈ 15.7 µM) | 8 µg/mL (≈ 15.7 µM) | > 16 µg/mL | > 16 µg/mL
4 | CC(=O)NC[C@H]1CN(c2ccc(N(C)C3CCN(C(=O)/C=C/c4ccc(CO)o4)CC3)c(F)c2)C(=O)O1 | > 16 µg/mL | > 16 µg/mL | > 16 µg/mL | > 16 µg/mL | > 16 µg/mL | > 16 µg/mL | > 16 µg/mL | > 16 µg/mL | > 16 µg/mL | > 16 µg/mL | > 16 µg/mL | > 16 µg/mL | > 16 µg/mL | > 16 µg/mL | > 16 µg/mL
5 | CC(=O)NC[C@H]1CN(c2ccc(N(C)C3CCN(C(=O)/C=C/c4ccc5c(c4)OCO5)CC3)c(F)c2)C(=O)O1 | > 16 µg/mL | > 16 µg/mL | > 16 µg/mL | > 16 µg/mL | > 16 µg/mL | 8 µg/mL (≈ 14.9 µM) | 8 µg/mL (≈ 14.9 µM) | > 16 µg/mL | 2 µg/mL (≈ 3.71 µM) | > 16 µg/mL | > 16 µg/mL | 8 µg/mL (≈ 14.9 µM) | > 16 µg/mL | > 16 µg/mL | > 16 µg/mL
6 | CC(=O)NC[C@H]1CN(c2ccc(N3CCN(Cc4ccc([N+](=O)[O-])o4)CC3)c(F)c2)C(=O)O1 [RANBEZOLID] | 2 µg/mL (≈ 4.33 µM) | 0.25 µg/mL (≈ 0.542 µM) | 0.5 µg/mL (≈ 1.08 µM) | 1 µg/mL (≈ 2.17 µM) | 1 µg/mL (≈ 2.17 µM) | 0.5 µg/mL (≈ 1.08 µM) | – | 0.25 µg/mL (≈ 0.542 µM) | 0.25 µg/mL (≈ 0.542 µM) | 2 µg/mL (≈ 4.33 µM) | 2 µg/mL (≈ 4.33 µM) | 1 µg/mL (≈ 2.17 µM) | 1 µg/mL (≈ 2.17 µM) | 1 µg/mL (≈ 2.17 µM) | > 16 µg/mL
7 | CC(=O)NC[C@H]1CN(c2ccc(N(C)C3CCN(C(=O)/C=C/c4ccco4)CC3)c(F)c2)C(=O)O1 | > 16 µg/mL | > 16 µg/mL | 8 µg/mL (≈ 16.5 µM) | > 16 µg/mL | > 16 µg/mL | > 16 µg/mL | > 16 µg/mL | > 16 µg/mL | 2 µg/mL (≈ 4.13 µM) | 8 µg/mL (≈ 16.5 µM) | > 16 µg/mL | > 16 µg/mL | > 16 µg/mL | > 16 µg/mL | > 16 µg/mL
8 | CC(=O)NC[C@H]1CN(c2ccc(N(C)C3CCN(C(=O)/C=C/c4c[nH]c5ccccc45)CC3)c(F)c2)C(=O)O1 | 8 µg/mL (≈ 15 µM) | 4 µg/mL (≈ 7.5 µM) | 2 µg/mL (≈ 3.75 µM) | 8 µg/mL (≈ 15 µM) | > 16 µg/mL | 4 µg/mL (≈ 7.5 µM) | 8 µg/mL (≈ 15 µM) | 8 µg/mL (≈ 15 µM) | 2 µg/mL (≈ 3.75 µM) | 8 µg/mL (≈ 15 µM) | > 16 µg/mL | 8 µg/mL (≈ 15 µM) | 8 µg/mL (≈ 15 µM) | > 16 µg/mL | > 16 µg/mL
9 | CC(=O)NC[C@H]1CN(c2ccc(N(C)C3CCN(C(=O)/C=C/C4CCCCC4)CC3)c(F)c2)C(=O)O1 | > 16 µg/mL | 8 µg/mL (≈ 16 µM) | 4 µg/mL (≈ 7.99 µM) | 8 µg/mL (≈ 16 µM) | 8 µg/mL (≈ 16 µM) | > 16 µg/mL | > 16 µg/mL | 8 µg/mL (≈ 16 µM) | 8 µg/mL (≈ 16 µM) | 8 µg/mL (≈ 16 µM) | 8 µg/mL (≈ 16 µM) | > 16 µg/mL | 8 µg/mL (≈ 16 µM) | 8 µg/mL (≈ 16 µM) | > 16 µg/mL
10 | CC(=O)NC[C@H]1CN(c2ccc(N(C)C3CCN(C(=O)/C=C/c4ccc([N+](=O)[O-])cc4)CC3)c(F)c2)C(=O)O1 | > 16 µg/mL | 8 µg/mL (≈ 14.8 µM) | 8 µg/mL (≈ 14.8 µM) | > 16 µg/mL | > 16 µg/mL | 8 µg/mL (≈ 14.8 µM) | > 16 µg/mL | > 16 µg/mL | 4 µg/mL (≈ 7.41 µM) | > 16 µg/mL | > 16 µg/mL | > 16 µg/mL | > 16 µg/mL | > 16 µg/mL | > 16 µg/mL
11 | CC(=O)NC[C@H]1CN(c2ccc(N(C)C3CCN(C(=O)/C=C/c4ccc([N+](=O)[O-])o4)CC3)c(F)c2)C(=O)O1 | 2 µg/mL (≈ 3.78 µM) | 0.25 µg/mL (≈ 0.472 µM) | 1 µg/mL (≈ 1.89 µM) | 8 µg/mL (≈ 15.1 µM) | 2 µg/mL (≈ 3.78 µM) | 1 µg/mL (≈ 1.89 µM) | 2 µg/mL (≈ 3.78 µM) | 0.25 µg/mL (≈ 0.472 µM) | 0.5 µg/mL (≈ 0.944 µM) | 1 µg/mL (≈ 1.89 µM) | 4 µg/mL (≈ 7.55 µM) | 1 µg/mL (≈ 1.89 µM) | 2 µg/mL (≈ 3.78 µM) | 1 µg/mL (≈ 1.89 µM) | 2 µg/mL (≈ 3.78 µM)
12 | CC(=O)NC[C@H]1CN(c2ccc(N(C)C3CCNCC3)c(F)c2)C(=O)O1 | > 16 µg/mL | > 16 µg/mL | > 16 µg/mL | > 16 µg/mL | > 16 µg/mL | > 16 µg/mL | > 16 µg/mL | > 16 µg/mL | > 16 µg/mL | > 16 µg/mL | > 16 µg/mL | > 16 µg/mL | > 16 µg/mL | > 16 µg/mL | > 16 µg/mL
13 | CC(=O)NC[C@H]1CN(c2ccc(N3CCN(C(=O)CO)CC3)c(F)c2)C(=O)O1 [EPEREZOLID] | 0.25 µg/mL (≈ 0.634 µM) | – | 1 µg/mL (≈ 2.54 µM) | 1 µg/mL (≈ 2.54 µM) | 2 µg/mL (≈ 5.07 µM) | 2 µg/mL (≈ 5.07 µM) | 2 µg/mL (≈ 5.07 µM) | 0.25 µg/mL (≈ 0.634 µM) | 0.5 µg/mL (≈ 1.27 µM) | – | 2 µg/mL (≈ 5.07 µM) | 1 µg/mL (≈ 2.54 µM) | 2 µg/mL (≈ 5.07 µM) | – | > 16 µg/mL
